Experimental data as given in article PMC4224617 (Chemistry & biology, 2014).

Legend:
Plu2411 = target: T1, Plu2411 (Photorhabdus laumondii, UniProt Q7N4D0); assay: LC/MS product detection, GT-only reaction; assay type: biochemical; settings: α-UDP-GlcNAc as substrate
T1 sequence (Q7N4D0 1-259): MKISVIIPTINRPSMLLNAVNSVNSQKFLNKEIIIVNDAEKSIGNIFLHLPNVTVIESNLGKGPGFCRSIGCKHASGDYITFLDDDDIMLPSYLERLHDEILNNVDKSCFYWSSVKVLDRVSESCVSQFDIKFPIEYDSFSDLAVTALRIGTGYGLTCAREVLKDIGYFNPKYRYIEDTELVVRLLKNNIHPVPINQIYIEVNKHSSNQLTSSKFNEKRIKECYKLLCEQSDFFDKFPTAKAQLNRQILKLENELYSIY

[1] = target: chicken egg white lysozyme (Gallus gallus, UniProt P00698); assay: EnzChek fluorescent lysozyme assay, Dixon plot; assay type: biochemical
chicken egg white lysozyme, sequence (P00698 19-147): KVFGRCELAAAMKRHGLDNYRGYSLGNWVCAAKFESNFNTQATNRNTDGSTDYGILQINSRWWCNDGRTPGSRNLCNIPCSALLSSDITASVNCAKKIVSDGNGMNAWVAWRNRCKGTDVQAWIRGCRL
Summary of the method: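 Substrate: fluorescein-labelled Micrococcus lysodeikticus cells (DQ lysozyme substrate). Run according to the kit's instructions. Ki values determined for oligosaccharide test compounds.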

| Structure (SMILES) | Ki [1] | LC/MS product detection, GT-only reaction (Plu2411) |
| --- | --- | --- |
| O=c1ccn([C@@H]2O[C@H](COP(=O)(O)OP(=O)(O)O)[C@@H](O)[C@H]2O)c(=O)[nH]1 [UDP] | – | In the GT-only reaction, we could detect UDP and free Glc-NAc products |
| CC(=O)N[C@H]1[C@@H]2OC[C@@H](O2)[C@@H](O[C@@H]2O[C@H](CO)[C@@H](O)[C@H](O)[C@H]2NC(C)=O)[C@@H]1O [compound 1, 1] | 3590 ± 1290 µM | – |
| CC(=O)N[C@H]1[C@H](O[C@H]2[C@H](O)[C@@H](NC(C)=O)[C@@H]3OC[C@H]2O3)O[C@H](CO)[C@@H](O[C@@H]2O[C@H](CO)[C@@H](O)[C@H](O)[C@H]2N)[C@@H]1O [compound 4, 4] | 400 ± 230 µM | – |
| CC(=O)N[C@H]1[C@H](O[C@H]2[C@H](O)[C@@H](NC(C)=O)[C@@H]3OC[C@H]2O3)O[C@H](CO)[C@@H](O[C@@H]2O[C@H](COP(=O)(O)O)[C@@H](O)[C@H](O)[C@H]2N)[C@@H]1O [compound 5, 5] | 750 ± 410 µM | – |

Continued, in another order:

| Ki [1] | Structure (SMILES) | LC/MS product detection, GT-only reaction (Plu2411) |
| --- | --- | --- |
| 170 ± 130 µM | CC(=O)N[C@H]1[C@@H]2OC[C@@H](O2)[C@@H](O[C@@H]2O[C@H](CO)[C@@H](O[C@@H]3O[C@H](CO)[C@@H](O)[C@H](O)[C@H]3NC(C)=O)[C@H](O)[C@H]2NC(C)=O)[C@@H]1O [compound 2, 2] | – |
| 300 ± 270 µM | CC(=O)N[C@H]1[C@@H]2OC[C@@H](O2)[C@@H](O[C@@H]2O[C@H](CO)[C@@H](O[C@@H]3O[C@H](CO)[C@@H](O[C@@H]4O[C@H](CO)[C@@H](O)[C@H](O)[C@H]4NC(C)=O)[C@H](O)[C@H]3NC(C)=O)[C@H](O)[C@H]2NC(C)=O)[C@@H]1O [compound 3, 3] | – |
